Assay results from different studies.
Each line is one published result; the experiments were not run side by side.
ADRA2B: Alpha-2B adrenergic receptor (ADRA2B, Homo sapiens, UniProt P18089)
PIK3CG: Phosphatidylinositol 4,5-bisphosphate 3-kinase catalytic subunit gamma isoform (PIK3CG, Homo sapiens, UniProt P48736)

Structure (SMILES) | target | assay | setting | quantity | result
Cc1cc(Oc2ncccc2CN2CCN(c3ccc(Cl)cc3)CC2)ccc1-c1c(C)c(=O)[nH]c(=O)n1C | ADRA2B | ligand displacement, radioligand | – | Ki | 338 nM
Nc1ncnc2c1ncn2C1CCCC1 | Inositol-tetrakisphosphate 1-kinase (Homo sapiens, UniProt Q13572) | binding, ITC | pH 7.2 | Kd | 52 nM
Cc1ccc(CN2C(=O)C(=Nc3cccc(C)c3)c3ccccc32)cc1 | PIK3CG | enzyme activity, inhibitor, ADP detection | – | IC50 | 0.98 nM
Cc1cc(Oc2ncccc2CN2CCN(c3ccccn3)CC2)ccc1-c1c(C)c(=O)[nH]c(=O)n1C | ADRA2B | ligand displacement, radioligand | – | Ki | 267 nM
Cc1cccc(N=C2C(=O)N(Cc3ccccc3)c3ccccc32)c1 | PIK3CG | enzyme activity, inhibitor, ADP detection | – | IC50 | 0.45 nM
COc1cc(-c2noc(C3CNc4cnn(C)c4C3)n2)cc(Cl)c1OC (stereo not drawn) | FBXW7 (Homo sapiens, UniProt Q969H0) | binding, SPR | – | Kd | > 87000 nM
CCN1/C(=C/C(C)=O)Sc2ccc(F)cc21 | ADRA2B | ligand displacement, radioligand | – | Ki | 987 nM
CC(C)C[C@H](NC(=O)[C@H](CC(C)C)NC(=O)[C@H](Cc1c[nH]c2ccccc12)NC(=O)[C@H](CCC(N)=O)NC(=O)[C@@H](NC(=O)[C@H](Cc1ccccc1)NC(=O)[C@H](CC(=O)O)NC(=O)[C@H](CCC(N)=O)NC(=O)[C@H](C)NC(=O)[C@H](C)NC(=O)[C@H](CCCNC(=N)N)NC(=O)[C@H](CCC(=O)O)NC(=O)[C@H](CC(=O)O)NC(=O)[C@H](CC(C)C)NC(=O)[C@H](Cc1ccc(O)cc1)NC(=O)[C@H](CCCCN)NC(=O)[C@H](CO)NC(=O)[C@H](Cc1ccc(O)cc1)NC(=O)[C@H](CC(=O)O)NC(=O)[C@H](CO)NC(=O)[C@@H](NC(=O)[C@H](Cc1ccccc1)NC(=O)[C@@H](NC(=O)CNC(=O)[C@H](CCC(N)=O)NC(=O)C(C)(C)NC(=O)[C@@H](N)Cc1c[nH]cn1)[C@@H](C)O)[C@@H](C)O)C(C)C)C(=O)N[C@@H](CC(=O)O)C(=O)NCC(=O)NCC(=O)N1CCC[C@H]1C(=O)N[C@@H](CO)C(=O)N[C@@H](CC(C)C)C(=O)N[C@@H](CCCNC(=N)N)C(=O)N[C@@H](Cc1c[nH]cn1)C(=O)N[C@@H](Cc1ccc(O)cc1)C(=O)N[C@@H](CC(C)C)C(=O)N[C@@H](CC(N)=O)C(=O)N[C@@H](CC(C)C)C(=O)N[C@H](C(=O)N[C@H](C(=O)N[C@@H](CCCNC(=N)N)C(=O)N[C@@H](CCC(N)=O)C(=O)N[C@@H](CCCNC(=N)N)C(=O)N[C@@H](Cc1ccc(O)cc1)C(N)=O)[C@@H](C)O)C(C)C | Glucagon receptor (GCGR, Homo sapiens, UniProt P47871) | reporter gene, agonist, luciferase | – | EC50 | 0.12 nM
Cc1cc(Oc2ncccc2CN2CCN(c3ccccc3Br)CC2)ccc1-c1c(C)c(=O)[nH]c(=O)n1C | ADRA2B | ligand displacement, radioligand | – | Ki | 49.6 nM
N#Cc1ccc2c(CN3CCOCC3)cc(-c3ccc([C@@H]4CCC(=O)N4)cc3)nc2c1 | Advanced glycosylation end product-specific receptor (AGER, Homo sapiens, UniProt Q15109) | binding, fluorescence | – | Kd | 1 nM
O=C1C(=Nc2cccc(Cl)c2)c2ccccc2N1Cc1ccc([N+](=O)[O-])cc1 | PIK3CG | enzyme activity, inhibitor, ADP detection | – | IC50 | 2.39 nM
Cc1cc(Oc2ncccc2CN2CCN(C(c3ccccc3)c3ccccc3)CC2)ccc1-c1c(C)c(=O)[nH]c(=O)n1C | ADRA2B | ligand displacement, radioligand | – | Ki | 172 nM
